Source: ChEMBL document CHEMBL1124122, “Protoberberine alkaloids as antimalarials” (J Med Chem, 1988)
Converted amounts (≈) assume the structure as drawn. The source made the active and inactive calls.

Key:
[1] = tested on: Mus musculus; assay: In vivo Mean survival time of Plasmodium berghei parasitized mice dosed at 160 mg/kg; type: functional
Procedure, shortened: (§1)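 Mice infected with drug-sensitive Plasmodium berghei strain KBG 173. Result given as T − C: the mean survival time of treated mice beyond that of untreated infected controls. A compound counts as active when T − C is ≥ 6.2 days.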

[2] = tested on: Plasmodium falciparum; assay: In vitro antimalarial activity against Plasmodium falciparum W2; type: functional, organism-based
Procedure, shortened: (§2)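 Parasite growth inhibition was read out as uptake of tritiated hypoxanthine.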

[3] = tested on: Plasmodium falciparum; assay: (§3) In vitro antimalarial activity against Plasmodium falciparum D6; type: functional, organism-based
Procedure, shortened: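 Parasite growth inhibition read as uptake of tritiated hypoxanthine.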

[4] = tested on: Mus musculus; assay: In vivo Mean survival time of Plasmodium berghei parasitized mice dosed at 640 mg/kg; type: functional; procedure, shortened: as §1
[5] = tested on: Mus musculus; assay: In vivo Mean survival time of Plasmodium berghei parasitized mice dosed at 40 mg/kg; type: functional; procedure, shortened: as §1
[6] = tested on: Mus musculus; assay: In vivo Mean survival time of Plasmodium berghei parasitized mice dosed at 40 mg/kg; Not active; type: functional, organism-based; parameters: dose 40 mg/kg
Procedure, shortened: (§4)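 Mice were infected with the drug-sensitive P. berghei strain KBG 173 and given the stated dose. T − C is the mean survival time of treated mice beyond that of untreated controls. A compound counts as active only if T − C is ≥ 6.2 days, and toxicity is flagged separately.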

[7] = tested on: Plasmodium falciparum; assay: In vitro antimalarial activity against Plasmodium falciparum D6.; type: functional, organism-based; procedure, shortened: as §2
[8] = tested on: Mus musculus; assay: In vivo Mean survival time of Plasmodium berghei parasitized mice dosed at 640 mg/kg; Not active; type: functional, organism-based; parameters: dose 640 mg/kg; procedure, shortened: as §4
[9] = tested on: Mus musculus; assay: In vivo Mean survival time of Plasmodium berghei parasitized mice dosed at 160 mg/kg; Not active; type: functional, organism-based; parameters: dose 160 mg/kg; procedure, shortened: as §4
[10] = tested on: Plasmodium falciparum; assay: as §3; type: functional, organism-based; procedure, shortened: as §2; remark: listed apart in the source
[11] = tested on: Mus musculus; assay: In vivo Mean survival time of Plasmodium berghei parasitized mice dosed at 640 mg/kg; Toxic; type: functional, organism-based; parameters: dose 640 mg/kg; procedure, shortened: as §4
[12] = tested on: Mus musculus; assay: In vivo Mean survival time of Plasmodium berghei parasitized mice dosed at 160 mg/kg; Toxic; type: functional, organism-based; parameters: dose 160 mg/kg; procedure, shortened: as §4

| SMILES | T-C [1] [days] | IC50 [2] [µg/mL] | IC50 [3] [µg/mL] | T-C [4] [days] | T-C [5] [days] | T-C [6] | IC50 [7] [µg/mL] | T-C [8] | T-C [9] | IC50 [10] [µg/mL] | T-C [11] | T-C [12] |
| --- | --- | --- | --- | --- | --- | --- | --- | --- | --- | --- | --- | --- |
| COc1ccc2c(c1OC)C[N+]1([O-])CCc3cc4c(cc3C1C2)OCO4 (stereo not given) | 0.2 | 0.558 (≈ 1.57 µM) | 0.565 (≈ 1.59 µM) | 0 | 0 |  |  |  |  |  |  |  |
| COc1ccc2c(c1OC)C(C#N)N1CCc3cc4c(cc3C1=C2)OCO4 (stereo not given) |  | 0.143 (≈ 0.395 µM) |  |  |  | inactive | 0.101 (≈ 0.279 µM) | inactive | inactive |  |  |  |
| COc1ccc2c(c1OC)C[N+]1(C)CCc3cc4c(cc3C1C2)OCO4.[I-] (stereo not given) |  | 1.34 | 0.97 |  |  | inactive |  | inactive | inactive |  |  |  |
| COc1ccc2c(OC)c3[n+](cc2c1OC)CCc1cc2c(cc1-3)OCO2 | -0.2 | 0.701 |  | 0.2 | -0.2 |  | 0.568 |  |  |  |  |  |
| COc1ccc2cc3[n+](cc2c1OC)CCc1cc2c(cc1-3)OCO2.[Cl-] [BERBERINE CHLORIDE] | 1 | 0.148 |  |  | 0.6 |  |  |  |  | 0.141 | Toxic |  |
| COc1ccc2c(c1OC)CN1CCc3cc4c(cc3[C@@H]1C2)OCO4 [CANADINE] | 0.1 | 1.74 (≈ 5.12 µM) | 0.555 (≈ 1.64 µM) | 0.3 | 0.1 |  |  |  |  |  |  |  |
| COc1ccc2c(c1OC)CN1CCc3cc4c(cc3C1=C2)OCO4 [DIHYDROBERBERINE] |  | 0.171 (≈ 0.507 µM) | 0.12 (≈ 0.356 µM) |  | -0.2 |  |  |  |  |  | Toxic | Toxic |
| COc1cc2c(cc1O)CC[n+]1cc3c(OC)c(OC)ccc3cc1-2.[Cl-] [JATRORRHIZINE CHLORIDE] |  | 1.61 | 0.422 |  |  | inactive |  | inactive | inactive |  |  |  |
| COc1ccc2cc3n(c(=O)c2c1OC)CCc1cc2c(cc1-3)OCO2 [OXYBERBERINE] | 0.5 | 2.01 (≈ 5.71 µM) |  | 0.3 | 0.1 |  | 0.557 (≈ 1.59 µM) |  |  |  |  |  |
| COc1cc2c(cc1OC)-c1cc3ccc(OC)c(OC)c3c[n+]1CC2.[Cl-] [PALMATINE CHLORIDE] |  | 0.163 |  |  | 0.5 |  | 0.281 |  |  |  | Toxic | Toxic |
